Experimental data reported in ChEMBL document CHEMBL3098058, “Imidazole-derived agonists for the neurotensin 1 receptor” (Bioorg Med Chem Lett, 2014).
≈ marks a conversion by molar mass, not a printed value. Values belong to the compound of their own block, whether it stands above or below them. Calls of active or inactive are those of the source. No cut-off for these calls is given here.

Columns and labels:
[1] = target: T1, Neurotensin receptor type 1 (Homo sapiens, UniProt P30989); experiment: Agonist activity at NTR1 in human U2OS cells after 1 hr by beta-arrestin GFP reporter gene assay relative to NT peptide; assay type: cell-based
Summary of the method: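 U2OS cells expressing NTR1 and a fluorescent β-arrestin reporter, imaged by high-content imaging of receptor–arrestin complex location after activation. EC50 and Emax are calculated relative to the efficacy of NT peptide at a saturating 100 nM.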
Target sequence in this assay (P30989 whole entry): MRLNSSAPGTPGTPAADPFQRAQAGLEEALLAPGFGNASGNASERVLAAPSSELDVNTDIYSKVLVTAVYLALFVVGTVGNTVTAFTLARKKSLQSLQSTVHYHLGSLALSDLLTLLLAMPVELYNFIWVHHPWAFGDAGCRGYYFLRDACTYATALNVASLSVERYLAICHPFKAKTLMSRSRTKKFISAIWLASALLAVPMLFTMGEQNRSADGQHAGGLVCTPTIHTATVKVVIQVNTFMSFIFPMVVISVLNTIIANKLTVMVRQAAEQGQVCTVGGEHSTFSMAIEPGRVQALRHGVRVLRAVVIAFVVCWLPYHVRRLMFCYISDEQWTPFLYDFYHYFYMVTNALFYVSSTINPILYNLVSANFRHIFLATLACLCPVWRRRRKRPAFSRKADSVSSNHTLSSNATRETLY

[2] = target: T1, Neurotensin receptor type 1; experiment: Agonist activity at NTR1 in human U2OS cells after 1 hr by beta-arrestin GFP reporter gene assay; assay type: cell-based
Summary of the method: (§1)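 High-content imaging in U2OS cells expressing the receptor of interest (NTR1, NTR2 or GPR35) plus a β-arrestin fluorescent reporter. The read-out is the location of the receptor–arrestin complex after receptor activation.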
Target sequence in this assay (P30989 whole entry): as above

[3] = target: T1, Neurotensin receptor type 1; experiment: Agonist activity at NTR1 (unknown origin) expressed in CHO cells assessed as Ca2+ mobilization by Fluo-4 NW dye-based fluorescence assay relative to NT peptide; assay type: functional, cell-based
Target sequence in this assay (P30989 whole entry): as above

[4] = Cytotoxicity in human Fa2N-4 cells after 24 hrs; assay type: cell-based; conditions: fa2n-4, 24 h, read-out: LC50 (the source's name)
Summary of the method: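 Fa2N-4 cells are immortalized human hepatocytes. Compounds were exposed for 24 hours. Readout is the LC50 (μM).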

[5] = Metabolic stability in human liver microsomes assessed as compound remaining at 1 hr; assay type: ADME; conditions: read-out: Stability
Summary of the method: (§2)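 Compound stability in human or mouse liver homogenate/microsomes, given as % remaining at 1 hr, run in triplicate.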

[6] = target: T1, Neurotensin receptor type 1; experiment: Agonist activity at NTR1 (unknown origin) expressed in CHO-K1 cells coexpressing beta-arrestin/N-terminal deletion mutant of beta-galactosidase fusion protein by chemiluminescence assay; assay type: cell-based
Summary of the method: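 DiscoveRx PathHunter format. CHO-K1 cells express NTR1 fused in frame to the small ProLink β-gal fragment, stably co-expressed with β-arrestin fused to the N-terminal-deletion β-gal enzyme acceptor. Receptor activation recruits β-arrestin, which forces fragment complementation into active β-gal. The resulting enzyme activity is read by chemiluminescence. EC50 and Emax are expressed as % of NT peptide response.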
Target sequence in this assay (P30989 whole entry, looked up, change not shown): as the sequence (P30989 whole entry) above

[7] = Metabolic stability in mouse plasma assessed as compound remaining at 3 hrs; assay type: ADME, cell-free; conditions: read-out: Stability
[8] = target: T1, Neurotensin receptor type 1; experiment: Agonist activity at NTR1 (unknown origin) expressed in CHO-K1 cells coexpressing coexpressing beta-arrestin/N-terminal deletion mutant of beta-galactosidase fusion protein by chemiluminescence assay relative to NT peptide; assay type: cell-based
Summary of the method: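 PathHunter complementation in CHO-K1 cells. NTR1 is fused to the ProLink small enzyme fragment and co-expressed with a β-arrestin fusion to the N-terminal-deleted β-gal enzyme acceptor. Activation drives β-arrestin binding and β-gal fragment complementation, and enzyme activity is read by chemiluminescence.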
Target sequence in this assay (P30989 whole entry): as above

[9] = Aqueous solubility of the compound in pION buffer at pH 7.4; assay type: physicochemical
[10] = target: T1, Neurotensin receptor type 1; experiment: Inhibition of NTS1 receptor (unknown origin)
Target sequence in this assay (P30989 whole entry): as above

[11] = target: T1, Neurotensin receptor type 1; experiment: Agonist activity at NTR1 (unknown origin) expressed in CHO cells assessed as Ca2+ mobilization by Fluo-4 NW dye-based fluorescence assay; assay type: functional, cell-based
Target sequence in this assay (P30989 whole entry): as above

[12] = Metabolic stability in mouse liver microsomes assessed as compound remaining at 1hr; assay type: ADME, Microsome; conditions: read-out: Stability; summary of the method: as §2
[13] = target: T1, Neurotensin receptor type 1; experiment: Agonist activity at NTR1 (unknown origin) at 10 uM in presence of SR142948A
Summary of the method: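 NTR1 activation is driven by agonist at 10 μM after preincubation with a known NTR1 antagonist. Antagonist inhibition of this activation is reported as IC50.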

[14] = target: Neurotensin receptor type 2 (Homo sapiens, UniProt O95665); experiment: Agonist activity at NTR2 in human U2OS cells after 1 hr by beta-arrestin GFP reporter gene assay; assay type: cell-based; summary of the method: as §1
Neurotensin receptor type 2, sequence (O95665 whole entry): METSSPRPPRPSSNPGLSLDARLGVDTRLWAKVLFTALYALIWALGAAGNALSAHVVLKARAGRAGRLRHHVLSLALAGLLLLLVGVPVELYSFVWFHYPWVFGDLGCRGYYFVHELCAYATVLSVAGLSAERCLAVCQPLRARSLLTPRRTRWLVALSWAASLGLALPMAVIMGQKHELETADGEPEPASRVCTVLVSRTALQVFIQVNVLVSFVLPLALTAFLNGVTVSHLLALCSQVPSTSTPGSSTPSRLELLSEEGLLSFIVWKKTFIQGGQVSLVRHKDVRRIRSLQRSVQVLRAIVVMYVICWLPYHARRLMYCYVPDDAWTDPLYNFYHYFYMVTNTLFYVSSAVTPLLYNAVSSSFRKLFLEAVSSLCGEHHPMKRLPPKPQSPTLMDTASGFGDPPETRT

[15] = Permeability of the compound at donor pH 5.0 and acceptor pH 7.4 by PAMPA; assay type: ADME
[16] = Plasma protein binding in human at 1 uM; assay type: ADME, cell-free
Summary of the method: (§3)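 Plasma protein binding in human or mouse plasma at 1 μM and 10 μM compound, given as % bound.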

[17] = Blood brain permeability of the compound at donor and acceptor pH 7.4 by PAMPA; assay type: ADME
[18] = Permeability of the compound at donor and acceptor pH 7.4 by PAMPA; assay type: ADME
[19] = target: Sodium-dependent dopamine transporter (Homo sapiens, UniProt Q01959); experiment: Inhibition of DAT (unknown origin)
Sodium-dependent dopamine transporter, sequence (Q01959 whole entry): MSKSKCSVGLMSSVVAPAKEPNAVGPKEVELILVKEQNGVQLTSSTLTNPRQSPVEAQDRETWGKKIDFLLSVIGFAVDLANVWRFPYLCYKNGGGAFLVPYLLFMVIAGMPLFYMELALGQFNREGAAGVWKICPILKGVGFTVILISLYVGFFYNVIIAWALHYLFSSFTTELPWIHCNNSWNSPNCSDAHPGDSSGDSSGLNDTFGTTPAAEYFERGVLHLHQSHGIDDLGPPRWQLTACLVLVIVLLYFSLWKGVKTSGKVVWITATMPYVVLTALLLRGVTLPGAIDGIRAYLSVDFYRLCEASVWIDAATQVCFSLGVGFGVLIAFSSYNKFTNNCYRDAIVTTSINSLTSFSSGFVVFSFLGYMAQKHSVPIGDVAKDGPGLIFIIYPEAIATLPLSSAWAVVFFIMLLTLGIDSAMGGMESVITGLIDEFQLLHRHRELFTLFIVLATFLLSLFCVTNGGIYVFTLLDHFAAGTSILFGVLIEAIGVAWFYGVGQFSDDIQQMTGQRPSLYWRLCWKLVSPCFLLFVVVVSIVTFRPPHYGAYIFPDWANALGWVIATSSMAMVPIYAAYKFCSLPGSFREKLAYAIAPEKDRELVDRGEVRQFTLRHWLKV

[20] = target: G-protein coupled receptor 35 (Homo sapiens, UniProt Q9HC97); experiment: Agonist activity at GPR35 in human U2OS cells after 1 hr by beta-arrestin GFP reporter gene assay; assay type: cell-based; summary of the method: as §1
G-protein coupled receptor 35, sequence (Q9HC97 whole entry): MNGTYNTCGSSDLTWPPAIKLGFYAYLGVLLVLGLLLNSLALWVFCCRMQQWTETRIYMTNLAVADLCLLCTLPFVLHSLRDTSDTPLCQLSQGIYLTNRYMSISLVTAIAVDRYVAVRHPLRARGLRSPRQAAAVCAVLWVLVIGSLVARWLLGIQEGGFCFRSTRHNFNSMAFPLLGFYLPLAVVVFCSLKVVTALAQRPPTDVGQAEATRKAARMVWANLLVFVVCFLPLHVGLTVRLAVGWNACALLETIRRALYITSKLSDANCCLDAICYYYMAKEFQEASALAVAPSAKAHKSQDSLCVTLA

[21] = Aqueous solubility of the compound in pION buffer at pH 5.0; assay type: physicochemical
[22] = Plasma protein binding in mouse at 1 uM; assay type: ADME, cell-free; summary of the method: as §3
[23] = Plasma protein binding in mouse at 10 uM; assay type: ADME, cell-free; summary of the method: as §3
[24] = target: T1, Neurotensin receptor type 1; experiment: Ratio of EC50 for NTR1 in human U2OS cells to EC50 for NTR1 (unknown origin) expressed in CHO cells assessed as Ca2+ mobilization; assay type: functional, cell-based
[25] = Aqueous solubility of the compound in pION buffer at pH 6.2; assay type: physicochemical
[26] = Permeability of the compound at donor pH 6.2 and acceptor pH 7.4 by PAMPA; assay type: ADME
[27] = Plasma protein binding in human at 10 uM; assay type: ADME, cell-free; summary of the method: as §3
[28] = Metabolic stability in human plasma assessed as compound remaining at 3 hrs; assay type: ADME, cell-free; conditions: read-out: Stability
[29] = target: Mu-type opioid receptor (Homo sapiens, UniProt P35372); experiment: Inhibition of MOR (unknown origin)
Mu-type opioid receptor, sequence (P35372 whole entry): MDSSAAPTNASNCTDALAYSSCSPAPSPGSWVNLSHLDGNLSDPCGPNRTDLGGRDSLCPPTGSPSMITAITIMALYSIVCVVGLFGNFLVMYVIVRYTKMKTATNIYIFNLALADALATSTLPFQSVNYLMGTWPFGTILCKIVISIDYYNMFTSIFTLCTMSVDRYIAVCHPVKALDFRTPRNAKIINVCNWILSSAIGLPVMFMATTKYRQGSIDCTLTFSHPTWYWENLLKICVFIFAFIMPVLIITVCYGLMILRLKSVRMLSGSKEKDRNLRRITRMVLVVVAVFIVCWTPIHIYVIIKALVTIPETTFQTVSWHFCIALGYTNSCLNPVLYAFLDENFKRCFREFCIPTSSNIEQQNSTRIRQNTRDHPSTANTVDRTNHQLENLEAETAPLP

[30] = target: Delta-type opioid receptor (Homo sapiens, UniProt P41143); experiment: Inhibition of DOR (unknown origin)
Delta-type opioid receptor, sequence (P41143 whole entry): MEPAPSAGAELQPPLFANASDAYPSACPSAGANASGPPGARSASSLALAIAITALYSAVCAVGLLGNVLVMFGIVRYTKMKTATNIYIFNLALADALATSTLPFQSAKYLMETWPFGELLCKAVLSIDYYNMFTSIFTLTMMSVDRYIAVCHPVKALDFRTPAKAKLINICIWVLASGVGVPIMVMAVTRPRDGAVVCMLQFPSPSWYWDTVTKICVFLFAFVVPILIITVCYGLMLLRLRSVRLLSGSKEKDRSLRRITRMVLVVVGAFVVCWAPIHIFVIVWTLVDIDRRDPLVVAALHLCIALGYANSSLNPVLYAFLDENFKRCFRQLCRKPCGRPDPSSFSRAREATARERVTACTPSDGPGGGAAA

SMILES: COc1cccc(OC)c1-c1nc(C(=O)N[C@@H](CC(C)C)C(=O)O)cn1-c1ccc(C)cc1
EC50 [2]: > 80 µM

SMILES: COc1ccccc1-c1nc(C(=O)N[C@@H](CC(C)C)C(=O)O)cn1-c1ccncc1
EC50 [2]: > 80 µM

SMILES: COc1cccc(OC)c1-c1nc(C(=O)N[C@@H](CC(C)C)C(=O)O)cn1-c1ccnc2cc(Cl)ccc12
Emax [1]: 79%
Emax [3]: 93%
CC50 [4]: > 50 µM
remaining at 1 h [5]: 100%
EC50 [6]: 6.1 µM
remaining at 3 h [7]: 100%
Emax [8]: 100%
solubility [9]: > 99 µM
Ki [10]: 10 µM
EC50 [11]: 0.298 µM
remaining at 1 h [12]: 59%
Activity [13]: inactive
EC50 [14]: > 80 µM
permeability [15]: 363 ×10⁻⁶ cm/s
PPB [16]: 98.7%
permeability [17]: 1.2 ×10⁻⁶ cm/s
permeability [18]: 6 ×10⁻⁶ cm/s
EC50 [2]: 2 µM
Ki [19]: > 10 µM
EC50 [20]: > 40 µM
solubility [21]: > 99 µM
PPB [22]: 92.2%
PPB [23]: 91.4%
Ratio EC50 [24]: 5
solubility [25]: > 99 µM
permeability [26]: 17 ×10⁻⁶ cm/s
PPB [27]: 98.7%
remaining at 3 h [28]: 100%

SMILES: CC(C)C[C@H](NC(=O)c1cn(-c2ccnc3ccccc23)c(-c2ccccc2)n1)C(=O)O
EC50 [2]: > 80 µM

SMILES: COc1ccccc1-c1nc(C(=O)N[C@@H](CC(C)C)C(=O)O)cn1-c1ccnc2ccccc12
EC50 [2]: > 80 µM

SMILES: COc1ccc(-c2nc(C(=O)N[C@@H](CC(C)C)C(=O)O)cn2-c2ccnc3cc(Cl)ccc23)c(OC)c1
EC50 [2]: > 80 µM

SMILES: COc1cccc(OC)c1-c1nc(C(=O)N[C@@H](CC(C)C)C(=O)O)cn1-c1cccc2ccccc12
Emax [1]: 93%
CC50 [4]: > 50 µM
remaining at 1 h [5]: 100%
remaining at 3 h [7]: 76%
solubility [9]: > 297 µM
remaining at 1 h [12]: 76%
permeability [15]: 953 ×10⁻⁶ cm/s
PPB [16]: 97.9%
permeability [17]: 1.1 ×10⁻⁶ cm/s
permeability [18]: 12 ×10⁻⁶ cm/s
EC50 [2]: 2.3 µM
solubility [21]: 247 µM (≈ 120 µg/mL)
PPB [22]: 96.4%
PPB [23]: 95.4%
solubility [25]: > 297 µM
permeability [26]: 145 ×10⁻⁶ cm/s
PPB [27]: 98%
remaining at 3 h [28]: 76%

SMILES: CC(C)C[C@H](NC(=O)c1cn(-c2ccncc2)c(-c2ccccc2)n1)C(=O)O
EC50 [2]: > 80 µM

SMILES: COc1cccc(OC)c1-c1cc(C(=O)N[C@@H](CC(C)C)C(=O)O)nn1-c1ccnc2cc(Cl)ccc12
Emax [1]: 100%
CC50 [4]: > 50 µM
remaining at 1 h [5]: 76%
Ki [29]: 3.4 µM
EC50 [6]: > 33 µM
remaining at 3 h [7]: 70.7%
solubility [9]: > 296 µM
Ki [10]: 3.3 µM
EC50 [11]: < 0.156 µM
remaining at 1 h [12]: 46%
EC50 [14]: > 80 µM
permeability [15]: 1270 ×10⁻⁶ cm/s
PPB [16]: 99.6%
permeability [17]: 4.8 ×10⁻⁶ cm/s
Ki [19]: > 10 µM
EC50 [20]: > 40 µM
solubility [21]: 113 µM (≈ 59.1 µg/mL)
PPB [22]: 96.6%
PPB [23]: 97.1%
Ki [30]: 5.2 µM
Ratio EC50 [24]: 5
solubility [25]: > 296 µM
permeability [26]: 725 ×10⁻⁶ cm/s
PPB [27]: 99.7%
remaining at 3 h [28]: 88.9%

Further lines, results first:

Emax [1]: 100%
EC50 [2]: 46 µM
SMILES: COc1cccc(OC)c1-c1nc(C(=O)NC2(C(=O)O)C3CC4CC(C3)CC2C4)cn1-c1ccnc2cc(Cl)ccc12 (stereo not drawn)

EC50 [2]: > 80 µM
SMILES: COc1cccc(OC)c1-c1cc(C(=O)NC2(C(=O)O)C3CC4CC(C3)CC2C4)nn1-c1ccc(C(=O)N(C)CCCN(C)C)cc1C(C)C (stereo not drawn)

Emax [1]: 100%
EC50 [2]: 56 µM
SMILES: COc1ccccc1-c1nc(C(=O)N[C@@H](CC(C)C)C(=O)O)cn1-c1ccnc2cc(Cl)ccc12

Emax [1]: 50%
EC50 [2]: 9.4 µM
SMILES: COc1cccc(OC)c1-c1nc(C(=O)N[C@H](CC(C)C)C(=O)O)cn1-c1ccnc2cc(Cl)ccc12

Emax [1]: 100%
EC50 [2]: 66 µM
SMILES: COc1cccc(OC)c1-c1nc(C(=O)N[C@@H](CC(C)C)C(=O)O)cn1-c1ccncc1

Emax [1]: 78%
EC50 [2]: 9.2 µM
SMILES: Cc1cccc(C)c1-c1nc(C(=O)N[C@@H](CC(C)C)C(=O)O)cn1-c1ccnc2cc(Cl)ccc12

Emax [1]: 59%
EC50 [2]: 3.8 µM
SMILES: COc1cccc(OC)c1-c1nc(C(=O)N[C@@H](CC(C)C)C(=O)O)cn1-c1ccnc2ccccc12

Emax [1]: 100%
EC50 [2]: 72 µM
SMILES: CC(C)C[C@H](NC(=O)c1cn(-c2ccnc3cc(Cl)ccc23)c(-c2ccccc2)n1)C(=O)O

Emax [1]: 100%
EC50 [2]: 31 µM
SMILES: COc1cccc(OC)c1-c1cc(C(=O)NC2(C(=O)O)C3CC4CC(C3)CC2C4)nn1-c1ccnc2cc(Cl)ccc12 (stereo not drawn) [REMINERTANT]

Emax [1]: 98%
EC50 [2]: 0.97 µM
SMILES: COc1ccccc1-c1cc(C(=O)N[C@H](CC(C)C)C(=O)O)nn1-c1ccnc2cc(Cl)ccc12

Emax [1]: 80%
EC50 [2]: 5.2 µM
SMILES: CC(C)C[C@H](NC(=O)c1cn(-c2ccnc3cc(Cl)ccc23)c(-c2c(Cl)cccc2Cl)n1)C(=O)O
